What was measured:
[1] = biological target: T1, Kinesin-like protein KIF11 (Homo sapiens, UniProt P52732); assay: Inhibition of KSP by ATPase assay
T1 sequence (P52732 whole entry): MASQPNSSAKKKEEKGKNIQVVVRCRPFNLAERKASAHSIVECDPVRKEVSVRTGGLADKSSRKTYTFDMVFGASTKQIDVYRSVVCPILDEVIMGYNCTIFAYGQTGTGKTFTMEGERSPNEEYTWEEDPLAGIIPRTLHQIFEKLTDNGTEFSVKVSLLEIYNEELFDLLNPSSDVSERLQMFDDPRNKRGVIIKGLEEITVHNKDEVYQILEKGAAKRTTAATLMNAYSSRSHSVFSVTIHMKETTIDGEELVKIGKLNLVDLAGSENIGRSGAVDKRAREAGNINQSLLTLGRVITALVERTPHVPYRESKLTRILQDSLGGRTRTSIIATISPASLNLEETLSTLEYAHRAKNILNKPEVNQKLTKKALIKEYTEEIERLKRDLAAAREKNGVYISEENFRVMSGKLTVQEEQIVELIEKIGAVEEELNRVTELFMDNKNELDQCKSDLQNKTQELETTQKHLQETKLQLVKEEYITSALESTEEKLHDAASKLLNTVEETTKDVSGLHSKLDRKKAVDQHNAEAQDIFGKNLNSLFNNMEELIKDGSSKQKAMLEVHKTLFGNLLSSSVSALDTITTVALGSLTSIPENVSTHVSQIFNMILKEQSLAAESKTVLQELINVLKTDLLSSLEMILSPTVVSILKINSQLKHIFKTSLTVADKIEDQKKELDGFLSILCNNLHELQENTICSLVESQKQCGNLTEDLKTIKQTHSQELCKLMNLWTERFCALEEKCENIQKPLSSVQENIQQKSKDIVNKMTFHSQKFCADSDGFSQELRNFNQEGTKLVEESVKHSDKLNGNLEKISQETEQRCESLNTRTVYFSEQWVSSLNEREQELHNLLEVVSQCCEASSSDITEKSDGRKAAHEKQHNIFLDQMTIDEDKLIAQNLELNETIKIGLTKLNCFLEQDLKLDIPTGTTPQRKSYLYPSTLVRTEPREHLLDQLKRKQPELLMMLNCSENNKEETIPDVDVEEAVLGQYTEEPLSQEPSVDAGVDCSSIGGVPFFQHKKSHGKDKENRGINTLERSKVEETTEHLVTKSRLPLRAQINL

[2] = tested on: A2780; assay: Mitotic arrest in A2780 cells; type: functional, cell-based; details: Homo sapiens
How it was run: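 M-phase arrest read out by antibody-based detection of phosphonucleolin. Values are the average of at least two determinations, with standard deviations of 25–50%.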

[3] = Plasma clearance in dog at 0.4 mg/kg, iv; type: ADME, organism-based, Canis lupus familiaris; parameters: dose 0.4 mg/kg, route intravenous
How it was run: (§1)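 Given intravenously to dogs at 0.4 mpk, with DMSO as the vehicle.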

[4] = Half life in dog at 0.4 mg/kg, iv; type: ADME, organism-based, Canis lupus familiaris; parameters: dose 0.4 mg/kg, route intravenous; details: in vivo; how it was run: as §1
[5] = Plasma clearance in rat at 1 mg/kg, iv; type: ADME, organism-based; parameters: dose 1 mg/kg, route intravenous
How it was run: (§2)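 Given intravenously to rats at 1 mpk, with DMSO as the vehicle.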

[6] = Half life in rat at 1 mg/kg, iv; type: ADME, organism-based; parameters: dose 1 mg/kg, route intravenous; details: in vivo; how it was run: as §2
[7] = tested on: Canis familiaris; assay: Ratio of AUC's for parent compound after prodrug dosing and parent compound dosing in dog at 0.4 mg/kg, iv; type: ADME, organism-based, Canis lupus familiaris; parameters: dose 0.4 mg/kg, route intravenous; details: in vivo
How it was run: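 Prodrug and parent were each given intravenously in DMSO to dogs at 0.4 mpk. The value is the AUC of parent after prodrug dosing divided by the AUC after direct parent dosing, expressed as a percentage.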

[8] = tested on: Rattus norvegicus; assay: Ratio of AUC's for parent compound after prodrug dosing and parent compound dosing in rat at 1 mg/kg, iv; type: ADME, organism-based; parameters: dose 1 mg/kg, route intravenous; details: in vivo
How it was run: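 Prodrug and parent were each given intravenously in DMSO to rats at 1 mpk. The value is the AUC of parent after prodrug dosing divided by the AUC after direct parent dosing, expressed as a percentage.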

[9] = biological target: Voltage-gated inwardly rectifying potassium channel KCNH2 (Homo sapiens, UniProt Q12809); assay: Inhibitory activity against human hERG receptor expressed in HEK cells
Chain of Voltage-gated inwardly rectifying potassium channel KCNH2 (Q12809 whole entry): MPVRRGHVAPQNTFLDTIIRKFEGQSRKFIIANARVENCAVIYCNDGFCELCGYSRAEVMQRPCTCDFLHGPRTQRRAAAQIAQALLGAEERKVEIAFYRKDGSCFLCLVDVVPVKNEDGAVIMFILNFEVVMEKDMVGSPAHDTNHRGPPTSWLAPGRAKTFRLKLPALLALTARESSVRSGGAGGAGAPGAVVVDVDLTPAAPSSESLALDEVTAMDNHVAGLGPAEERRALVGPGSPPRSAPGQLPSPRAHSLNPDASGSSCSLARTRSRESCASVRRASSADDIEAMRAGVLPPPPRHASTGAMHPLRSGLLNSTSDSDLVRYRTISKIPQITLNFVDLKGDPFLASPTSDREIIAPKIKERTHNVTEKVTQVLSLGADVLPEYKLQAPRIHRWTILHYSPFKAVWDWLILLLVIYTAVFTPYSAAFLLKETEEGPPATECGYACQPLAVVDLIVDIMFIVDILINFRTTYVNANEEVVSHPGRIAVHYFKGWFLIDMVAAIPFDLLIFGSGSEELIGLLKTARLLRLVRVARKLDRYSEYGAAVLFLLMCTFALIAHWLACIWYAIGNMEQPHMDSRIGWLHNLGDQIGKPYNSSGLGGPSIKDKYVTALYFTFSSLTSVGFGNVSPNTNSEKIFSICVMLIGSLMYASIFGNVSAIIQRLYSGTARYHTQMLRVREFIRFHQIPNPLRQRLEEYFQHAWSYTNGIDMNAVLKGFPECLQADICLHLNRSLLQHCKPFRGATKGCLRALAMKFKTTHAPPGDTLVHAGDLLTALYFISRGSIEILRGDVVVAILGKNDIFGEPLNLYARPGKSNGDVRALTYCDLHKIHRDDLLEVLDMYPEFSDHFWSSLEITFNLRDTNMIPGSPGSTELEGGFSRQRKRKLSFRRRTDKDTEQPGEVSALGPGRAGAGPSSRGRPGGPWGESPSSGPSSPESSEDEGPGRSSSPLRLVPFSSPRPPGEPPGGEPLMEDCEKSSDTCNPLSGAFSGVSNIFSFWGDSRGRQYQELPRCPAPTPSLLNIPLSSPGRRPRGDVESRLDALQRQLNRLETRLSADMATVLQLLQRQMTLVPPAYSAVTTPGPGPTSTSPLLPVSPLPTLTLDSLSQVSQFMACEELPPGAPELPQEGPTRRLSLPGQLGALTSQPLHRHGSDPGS

| IC50 [1] [nM] | EC50 [2] [nM] | half-life [4] [min] | half-life [6] [min] | SMILES | further results |
| --- | --- | --- | --- | --- | --- |
| 0.5 | 3 | – | – | N[C@H](C(=O)N1CC(c2cc(F)ccc2F)=C[C@H]1c1cccc(O)c1)C1CC1 | – |
| – | – | 168 | 18 | CC(C)(C)[C@H](NC(=O)OCCO)C(=O)N1CC(c2cc(F)ccc2F)=C[C@H]1c1ccccc1 | clearance [3]: 11 mL/min/kg; clearance [5]: 68 mL/min/kg; Ratio AUC [7]: 38%; Ratio AUC [8]: 57% |
| – | – | < 6 | < 6 | CC(C)(C)[C@H](NC(=O)OCCOP(=O)(O)O)C(=O)N1CC(c2cc(F)ccc2F)=C[C@H]1c1ccccc1 | – |
| 4 | 9.1 | – | – | CN(CCO)C(=O)N1CC(c2cc(F)ccc2F)=C[C@H]1c1cccc(O)c1 | – |
| 5.5 | 8.5 | – | – | CN(C(=O)N1CC(c2cc(F)ccc2F)=CC1c1cccc(O)c1)C1CCNCC1 (racemic) | – |
| 2.9 | 3.1 | – | – | O=C([C@@H](O)C1CC1)N1CC(c2cc(F)ccc2F)=C[C@H]1c1cccc(O)c1 | – |
| 1.2 | 3.3 | – | – | CC(C)[C@H](N)C(=O)N1CC(c2cc(F)ccc2F)=C[C@H]1c1cccc(O)c1 | – |
| 1.3 | 2.6 | – | – | CC(C)(C)[C@H](O)C(=O)N1CC(c2cc(F)ccc2F)=C[C@H]1c1cccc(O)c1 | – |
| 13 | 37 | – | – | CC(C)(C)C(=O)N1CC(c2cc(F)ccc2F)=C[C@H]1c1cccc(O)c1 | IC50 [9]: 7.8 µM |
| 7 | 22 | 90 | 18 | CN(C)C(=O)N1CC(c2cc(F)ccc2F)=C[C@H]1c1cccc(O)c1 | clearance [3]: 13 mL/min/kg; clearance [5]: 68 mL/min/kg |

| SMILES | IC50 [1] [nM] | EC50 [2] [nM] | half-life [4] [min] | half-life [6] [min] | further results |
| --- | --- | --- | --- | --- | --- |
| CN(C)C(=O)N1CC(c2cc(F)ccc2F)=C[C@H]1c1cccc(OP(=O)(O)O)c1 | – | – | 15 | 9 | – |

Reference: ChEMBL document CHEMBL1146124, “Kinesin spindle protein (KSP) inhibitors. Part 3: synthesis and evaluation of phenolic 2,4-diaryl-2,5-dihydropyrroles with reduced hERG binding and employment of a phosphate prodrug strategy for aqueous solubility” (Bioorg Med Chem Lett, 2006)
